One may read the kinetic solubility as solubility judged after dilution from a stock solution rather than from solid. One may read the inhibition in vivo as the percentage by which the read-out fell short of the control.

Values after ≈ are worked out from the molar mass of the structure shown.

Data set [1] in a line: Drug metabolism in mouse liver microsomes at 1 uM by LC/MS method. Format: ADME.
A short description of data set [2]: Solubility in phosphate buffer at pH 6.5 by nephelometry. The format is physicochemical.
Data set [3] concerns Liver microsome. The experiment in a line: Drug metabolism in human liver microsomes at 1 uM by LC/MS method. The format is ADME.
For data set [4], the system named is Liver. The experiment in a line: Intrinsic clearance in mouse liver microsomes assessed as compound metabolized at 1 uM pre-incubated at 37 degC before addition of NADPH-generating system by LC/MS method. The format is ADME.
In data set [5] the test system is Plasmodium berghei. The data set can be described thus: Antimalarial activity against Plasmodium berghei ANKA expressing GFP infected in NMRI mouse assessed as inhibition of parasitemia at 50 mg/kg, ip qd administered as single dose on day 0 to 4 of exposure measured on day 5 post exposure by FACS method relative to control. Format: functional. The essentials:
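P. berghei ANKA GFP infection in mice; dosed intraperitoneally at 50 mg/kg/day × 4, with chloroquine 10 mg/kg ip as reference and untreated controls. Read-out was % reduction in parasitaemia relative to controls, with survival in days also recorded.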

Data set [6] has as its system Liver microsome. The experiment in a line: Intrinsic clearance in human liver microsomes assessed as compound metabolized at 1 uM pre-incubated at 37 degC before addition of NADPH-generating system by LC/MS method. The format is ADME. For orientation: Microsomes from liver hold many membrane-bound enzymes, among them those of drug oxidation.
Data set [7] concerns Plasmodium berghei. The data set can be described thus: Antimalarial activity against Plasmodium berghei ANKA expressing GFP infected in NMRI mouse assessed as increase in mouse survival at 50 mg/kg, ip qd administered as single dose on day 0 to 4 of exposure measured on day 5 post exposure by FACS method (reference value: 7 days). The format is functional. Put shortly: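 P. berghei ANKA GFP infection in mice, dosed intraperitoneally at 50 mg/kg/day × 4. An untreated control group and a chloroquine 10 mg/kg ip reference group were included. Read-outs were % reduction in parasitaemia and mean survival in days.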
For orientation: In flow cytometry, cells or beads pass a laser one at a time.

Consider `Cc1cc(/C=C2\S/C(=N\c3ccccc3)N(C3CCCCC3)C2=O)c(C)n1-c1ccc(F)cc1`, for which the Drug metabolism result in data set [1] and in data set [3] was “metabolite_notdetected” throughout. In data set [2], this compound showed a solubility (kinetic) of 0.8 µg/mL (≈ 1.69 µM). Also, the results for the CLH in data set [4] and in data set [6] were 55 µL/min/mg and 360 µL/min/mg, respectively. In addition, the inhibition in vivo at 50 mg/kg in data set [5] is 12%. For the same compound, in data set [7], the Survival came out at 6 days.

These data come from ChEMBL document CHEMBL3632468, “Discovery and optimisation studies of antimalarial phenotypic hits” (Eur J Med Chem, 2015).
